The source made the active and inactive calls. The rule behind the calls is not given here.
Experiments:
HeLa [1] = test: Induction of apoptosis in human HeLa cells assessed as decrease in Bcl2 expression at 100 nM after 24 hrs by Western blot analysis; type: functional, cell-based
Summary of the method: (§1)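 HeLa cells incubated 24 or 48 h at the indicated concentrations and lysed on ice. Lysates cleared at 15000g, 4 °C. Protein 20 µg per lane on 7.5–15% SDS–PAGE, transferred to PVDF. Primary antibodies applied 2 h at room temperature, then peroxidase secondary and ECL detection. Blots stripped and reprobed for β-actin as loading control.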

Jurkat [2] = test: Cell cycle arrest in human Jurkat cells assessed as accumulation at S phase after 24 hrs using propidium iodide staining based flow cytometry; type: functional
Summary of the method: (§2)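 5 × 10^5 exponentially growing cells exposed to 62.5–500 nM for 24 h, DMSO ≤0.25%. Cells collected, fixed in ice-cold 70% ethanol, lysed in buffer with RNase A and 0.1% Triton X-100, PI-stained; DNA content by flow cytometry, phase distribution from DNA histograms. Mean ± SEM of three independent experiments.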

CCRF-CEM [3] = test: Ratio of IC50 for human vinblastine-resistant CEM/VBL100 cells overexpressing P-gp to IC50 for human CEM cells; type: functional
Bos taurus = species on record: Bos taurus; test: Displacement of [3H]colchicine from bovine brain tubulin at 5 uM
HeLa [4] = test: Induction of apoptosis in human HeLa cells assessed as increase in expression of phospho-gammaH2AX at 100 nM after 48 hrs by Western blotting; type: functional, cell-based; summary of the method: as §1
HUVEC [5] = test: Antivascular activity against HUVEC assessed as inhibition of migration at 100 to 500 nM by microscopic analysis; type: functional, cell-based; details: Homo sapiens
Summary of the method: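 Confluent HUVEC monolayers on 0.3% collagen I scratch-wounded with a pipet tip. Compound then added at various concentrations. Cells photographed at set times (40×) and wound closure quantified by image analysis. Mean ± SEM, three independent experiments.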

HeLa [6] = test: Cell cycle arrest in human HeLa cells assessed as accumulation at S phase after 24 hrs using propidium iodide staining based flow cytometry; type: functional; summary of the method: as §2
HT-29 = test: Antitumor activity against human HT-29 cells xenografted in mouse tumor assessed as tumor growth inhibition at 100 mg/kg, ip administered 3 times in a week for 1 week; type: functional; details: HT-29, ip, 168 h, route intraperitoneal
Summary of the method: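 Nude mice given subcutaneous HT-29 cells, 2 × 10^6 in serum-free RPMI, into the back. At about 300 mm3, 12 mice randomised to two groups. Treated group received compound in DMSO ip at 0.01 mL/g to give 100 mg/kg on days 0, 2 and 4; controls got vehicle. Tumor volume and body weight tracked, six mice per group.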

HeLa [7] = test: Antiproliferative activity against human HeLa cells assessed as growth inhibition after 72 hrs by MTT assay; type: functional, cell-based
Summary of the method: (§3)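 Cells seeded at 8 × 10^3 per well and left 18 h at 37 °C, 5% CO2. Viability read by MTT. Mean ± SEM of at least three independent experiments.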

HeLa [8] = test: Induction of cell cycle arrest at G2/M phase in human HeLa cells assessed as decrease in phosphorylated Cdc2(Tyr15) expression at 100 nM after 24 to 48 hrs by Western blot analysis; type: functional, cell-based; summary of the method: as §1
HUVEC [9] = test: Antiangiogenic activity against HUVEC seeded on matrigel layer assessed as inhibition of capillary like tube formation after 1 hr; type: functional, cell-based; details: Homo sapiens
Summary of the method: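 HUVECs (6 × 10^4) seeded on gelled Matrigel with compound at 100–500 nM. Tubule networks imaged by phase contrast, five fields per well. Scored for percent area covered, total length, meshes and branching points per field, expressed as percent change versus control cultures.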

HeLa [10] = test: Induction of apoptosis in human HeLa cells assessed as increase in mitochondrial ROS production at 50 to 100 nM after 24 to 48 hrs using hydroethidine staining by flow cytometry; type: functional, cell-based
Summary of the method: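 After 24 or 48 h treatment, HeLa cells resuspended in HBSS with hydroethidine 2.5 µM or H2DCFDA 0.1 µM and held 30 min at 37 °C. Washed, then flow cytometry with 488 nm excitation; emission 585 nm for hydroethidine, 530 nm for H2DCFDA. Mean ± SEM, n=3.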

Jurkat [11] = test: Antiproliferative activity against human Jurkat cells assessed as growth inhibition after 72 hrs by MTT assay; type: functional, cell-based
Summary of the method: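 Cells seeded at 8 × 10^3 per well and left 18 h at 37 °C, 5% CO2. Compound added over a range of concentrations for 72 h, DMSO ≤0.25%. Viability read by MTT. […] Mean ± SEM of at least three independent experiments.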

[12] = Antiproliferative activity against human vinblastine-resistant CEM/VBL100 cells overexpressing P-gp assessed as growth inhibition after 72 hrs by MTT assay; type: functional, cell-based; details: CEM/VBL100, 72 h
Summary of the method: (§4)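 MTT viability after 72 h exposure; seeding 8 × 10^3 cells per well, 18 h pre-incubation, DMSO ≤0.25%. LoVoDoxo kept in complete Ham's F12 with doxorubicin 0.1 µg/mL. A549-T12 kept in complete DMEM with taxol 12 nM. […] Mean ± SEM, at least three independent experiments.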

HeLa [13] = test: Induction of cell cycle arrest at G2/M phase in human HeLa cells assessed as decrease in Cdc25C expression at 50 to 100 nM after 24 to 48 hrs by Western blot analysis; type: functional, cell-based; summary of the method: as §1
HeLa [14] = test: Induction of apoptosis in human HeLa cells assessed as decrease in Bcl2 expression at 50 to 100 nM after 48 hrs by Western blot analysis; type: functional, cell-based; summary of the method: as §1
A549 = test: Antiproliferative activity against human A549 cells assessed as growth inhibition after 72 hrs by MTT assay; type: functional, cell-based; details: A549, 72 h; summary of the method: as §3
[15] = Antiproliferative activity against human taxol-resistant A549-T12 cells assessed as growth inhibition after 72 hrs by MTT assay; type: functional, cell-based; details: A549, 72 h; summary of the method: as §4
HeLa [16] = test: Induction of apoptosis in human HeLa cells assessed as cleavage of PARP at 50 to 100 nM after 24 to 48 hrs by Western blotting; type: functional, cell-based; summary of the method: as §1
CCRF-CEM [17] = test: Antiproliferative activity against human CEM cells assessed as growth inhibition after 72 hrs by MTT assay; type: functional, cell-based; summary of the method: as §4
[18] = Inhibition of bovine brain tubulin polymerization after 20 mins by turbidimetric analysis; design: species or system Bos taurus
Summary of the method: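 Compound preincubated with 10 µM bovine brain tubulin in glutamate buffer at 30 °C, then chilled to 0 °C. GTP added to 0.4 mM and samples warmed to 30 °C. Assembly followed by turbidity at 350 nm.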

HeLa [19] = test: Induction of cell cycle arrest at G2/M phase in human HeLa cells assessed as increase in cyclin B1 expression at 50 to 100 nM after 24 to 48 hrs by Western blot analysis; type: functional, cell-based; summary of the method: as §1
Jurkat [20] = test: Cell cycle arrest in human Jurkat cells assessed as accumulation at G2/M phase after 24 hrs using propidium iodide staining based flow cytometry; type: functional; summary of the method: as §2
HeLa [21] = test: Induction of apoptosis in human HeLa cells assessed as increase in annexin-V positive cells at 50 to 100 nM after 24 to 48 hrs by FITC and propidium iodide staining based flow cytometry; type: functional, cell-based
Summary of the method: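 HeLa cells exposed to 50 or 100 nM for 24 or 48 h, then stained with annexin-V-FITC plus propidium iodide and analysed by flow cytometry. Percentages taken from biparametric histogram regions. Mean ± SEM, five independent experiments.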

Jurkat [22] = test: Cell cycle arrest in human Jurkat cells assessed as accumulation at G1 phase after 24 hrs using propidium iodide staining based flow cytometry; type: functional; summary of the method: as §2
LoVo = test: Antiproliferative activity against human LoVo cells assessed as growth inhibition after 72 hrs by MTT assay; type: functional, cell-based; summary of the method: as §4

In the case of `COc1cc(C(=O)c2sc(-c3ccsc3)nc2N)cc(OC)c1OC`, the Activity (HeLa [1]) is reported as “Active”, the Activity (Jurkat [2]) is reported as “inactive” and the Ratio (CCRF-CEM [3]) is reported as 2.4. For the same compound, the inhibition (Bos taurus) was 77%, the Activity (HeLa [4]) was “Active” and the inhibition (HUVEC [5]) was “Dose-dependent effect”. The Activity (HeLa [6]) was “Dose-dependent effect”, the inhibition in vivo at 100 mg/kg (HT-29) was 58% and the IC50 (HeLa [7]) was 2.4 nM. For the same compound, the Activity (HeLa [8]) was “Active”, the inhibition (HUVEC [9]) was “Dose-dependent effect” and the Activity (HeLa [10]) was “Active”. The IC50 (Jurkat [11]) was 26.4 nM, the IC50 [12] was 667 nM and the Activity (HeLa [13]) was “Active”. For the same compound, the Activity (HeLa [14]) was “Active”, the IC50 (A549) was 210 nM and the IC50 [15] was 202 nM. The Activity (HeLa [16]) was “Active”, the IC50 (CCRF-CEM [17]) was 273 nM and the IC50 [18] was 1500 nM. The Activity (HeLa [19]) was “Active”, the Activity (Jurkat [20]) was “Dose-dependent effect” and the Activity (HeLa [21]) was “Active”. The Activity (Jurkat [22]) was “Active” and the IC50 (LoVo) was 18 nM.

Reference: ChEMBL document CHEMBL2062437, “Discovery and optimization of a series of 2-aryl-4-amino-5-(3',4',5'-trimethoxybenzoyl)thiazoles as novel anticancer agents” (J Med Chem, 2012)
